Assay results: ChEMBL document CHEMBL1909502, “Design and synthesis of 2-(1, 3-dioxoisoindolin-2-yl)-N-(4-oxo-2-substitutedthiazolidin-3-yl) acetamide derivatives as potential anticonvulsant agents” (Eur J Med Chem, 2011)
Calls of active or inactive are those of the source. The rule behind the calls is not given here.

How the values were obtained:
[1] = Octanol-phosphate buffer partition coefficient, log P of the compound at 5 mg after 24 hrs by UV spectroscopic analysis; assay type: physicochemical
Outline: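 Octanol/phosphate buffer partition at room temperature. 5 mg of drug was added to 10 mL octanol plus 10 mL buffer and shaken mechanically for 24 h. The mixture was left to equilibrate for 6 h, and the phases were separated and membrane-filtered. Drug in the aqueous phase was quantified by UV spectroscopy.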

Mus musculus [2] = test: Neurotoxicity in Swiss albino CF1 mouse assessed as decrease in locomotor activity at 30 mg/kg, ip after 4 hrs postdose; assay type: toxicity, organism-based; parameters: dose 30 mg/kg, route intraperitoneal; scale not given: the % may be the effect or the level left; details: in vivo
Outline: (§1)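 Compounds in 30% PEG 200 were given i.p. at 30 mg/kg to male Swiss albino CF-1 mice. Locomotor activity was scored digitally in an actophotometer for 10 min, 24 h before dosing and again 0.5 h and 4 h after. The value is the % decrease against the pre-treatment score, as mean ± SEM, with Student's t test at p < 0.05.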

Mus musculus [3] = test: Neurotoxicity in Swiss albino CF1 mouse assessed as decrease in locomotor activity at 30 mg/kg, ip after 0.5 hrs postdose; assay type: toxicity, organism-based; parameters: dose 30 mg/kg, route intraperitoneal; scale not given: the % may be the effect or the level left; details: in vivo; outline: as §1
Mus musculus [4] = test: Anticonvulsant activity in ip dosed Swiss albino CF1 mouse assessed as protection against maximal electroshock-induced seizures after 0.5 hrs; assay type: functional; details: read-out: MED
Outline: (§2)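 Male Swiss albino CF-1 mice, 20–30 g. Compounds were suspended in 0.5% methyl cellulose and given i.p. at 0.01 mL/g, at 30, 100 and 300 mg/kg. MES and sc PTZ seizure tests followed reported procedures at 0.5 h and 4 h post-dose. The value is the minimal dose protecting 50% or more of the animals.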

Mus musculus [5] = test: Neurotoxicity in Swiss albino CF1 mouse assessed as minimal motor deficit at 30 to 300 mg/kg, ip after 4 hrs by rotarod test; assay type: toxicity, organism-based; parameters: dose 30-300 mg/kg, route intraperitoneal; details: in vivo
Outline: (§3)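 Mice (male Swiss albino CF-1, groups of 5) were trained on an accelerating rotarod at 10 rpm with a 3.2 cm rod and had to stay on for two consecutive 90 s trials. Trained animals then received 30, 100 or 300 mg/kg i.p. Deficit was inability to stay on the rod for at least 1 min in each of three trials, checked at 0.5 h and 4 h. The value is the minimal dose giving deficit in 50% or more of the animals.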

Mus musculus [6] = test: Anticonvulsant activity in ip dosed Swiss albino CF1 mouse assessed as protection against maximal electroshock-induced seizures after 4 hrs; assay type: functional; details: read-out: MED; outline: as §2
Mus musculus [7] = test: Anticonvulsant activity in ip dosed Swiss albino CF1 mouse assessed as protection against subcutaneous pentylenetetrazole-induced seizures after 0.5 hrs; assay type: functional; details: Swiss albino CF1, 0.5 h, read-out: MED; outline: as §2
Mus musculus [8] = test: Anticonvulsant activity in ip dosed Swiss albino CF1 mouse assessed as protection against subcutaneous pentylenetetrazole-induced seizures after 4 hrs; assay type: functional; details: Swiss albino CF1, 4 h, read-out: MED; outline: as §2
Mus musculus [9] = test: Neurotoxicity in Swiss albino CF1 mouse assessed as minimal motor deficit at 30 to 300 mg/kg, ip after 0.5 hrs by rotarod test; assay type: toxicity, organism-based; parameters: dose 30-300 mg/kg, route intraperitoneal; details: in vivo; outline: as §3
Mus musculus [10] = test: Anticonvulsant activity in Swiss albino CF1 mouse assessed as protection against subcutaneous pentylenetetrazole-induced seizures at 30 to 300 mg/kg, ip after 4 hrs postdose; assay type: functional, organism-based; outline: as §2
Mus musculus [11] = test: Neurotoxicity in ip dosed Swiss albino CF1 mouse assessed as minimum dose required to produce minimal motor deficit after 4 hrs by rotarod test; assay type: toxicity, organism-based; details: in vivo; outline: as §3
Mus musculus [12] = test: Neurotoxicity in ip dosed Swiss albino CF1 mouse assessed as minimum dose required to produce minimal motor deficit after 0.5 hrs by rotarod test; assay type: toxicity, organism-based; details: in vivo; outline: as §3
Mus musculus [13] = test: Anticonvulsant activity in Swiss albino CF1 mouse assessed as protection against maximal electroshock-induced seizures at 30 to 300 mg/kg, ip after 0.5 hrs postdose; assay type: functional, organism-based; outline: as §2
Mus musculus [14] = test: Anticonvulsant activity in Swiss albino CF1 mouse assessed as protection against subcutaneous pentylenetetrazole-induced seizures at 30 to 300 mg/kg, ip after 0.5 hrs postdose; assay type: functional, organism-based; outline: as §2

logP at 24 h [1]	Compound	Activity (Mus musculus [2])	Activity (Mus musculus [3])	minimal effective dose (Mus musculus [4])	Activity (Mus musculus [5])	minimal effective dose (Mus musculus [6])	minimal effective dose (Mus musculus [7])	minimal effective dose (Mus musculus [8])	Activity (Mus musculus [9])	Activity (Mus musculus [10])	MTC (Mus musculus [11])	MTC (Mus musculus [12])	Activity (Mus musculus [13])	Activity (Mus musculus [14])
1.31	COc1cc(C2SCC(=O)N2NC(=O)CN2C(=O)c3ccccc3C2=O)ccc1O (stereo not drawn)	7.31%	38.13%	30 mg/kg	Non-toxic	100 mg/kg	300 mg/kg	300 mg/kg	Non-toxic	–	–	–	–	–
–	CCCC(CCC)C(=O)[O-].[Na+] [VALPROATE SODIUM]	–	–	–	Non-toxic	–	300 mg/kg	–	Non-toxic	inactive	–	–	–	–
3.65	O=C(CN1C(=O)c2ccccc2C1=O)NN1C(=O)CSC1/C=C/c1ccccc1 (stereo not drawn)	66.5%	5.66%	300 mg/kg	Non-toxic	300 mg/kg	300 mg/kg	–	Non-toxic	inactive	–	–	–	–
–	O=C1NC(=O)C(c2ccccc2)(c2ccccc2)N1 [PHENYTOIN]	18.57%	33.9%	30 mg/kg	–	30 mg/kg	–	–	–	–	100 mg/kg	100 mg/kg	–	–
2.54	O=C(CN1C(=O)c2ccccc2C1=O)NN1C(=O)CSC1c1ccc(Cl)cc1Cl (stereo not drawn)	25.55%	63.73%	–	Non-toxic	30 mg/kg	100 mg/kg	100 mg/kg	–	–	–	300 mg/kg	inactive	–
2.84	CN(C)c1ccc(C2SCC(=O)N2NC(=O)CN2C(=O)c3ccccc3C2=O)cc1 (stereo not drawn)	44.08%	9.78%	300 mg/kg	Non-toxic	300 mg/kg	300 mg/kg	300 mg/kg	Non-toxic	–	–	–	–	–
2.97	Cc1ccc(C2SCC(=O)N2NC(=O)CN2C(=O)c3ccccc3C2=O)cc1 (stereo not drawn)	68.16%	25.94%	30 mg/kg	Non-toxic	30 mg/kg	100 mg/kg	300 mg/kg	Non-toxic	–	–	–	–	–
1.97	COc1ccc(C2SCC(=O)N2NC(=O)CN2C(=O)c3ccccc3C2=O)cc1 (stereo not drawn)	14.93%	3.25%	100 mg/kg	–	100 mg/kg	–	–	–	inactive	300 mg/kg	300 mg/kg	–	inactive
3.21	O=C(CN1C(=O)c2ccccc2C1=O)NN1C(=O)CSC1c1ccc(Cl)cc1 (stereo not drawn)	16.13%	50.83%	300 mg/kg	Non-toxic	300 mg/kg	300 mg/kg	–	–	inactive	–	300 mg/kg	–	–
